Consider 6 compounds from ChEMBL document CHEMBL4350958, “Rational Design of Short Peptide Variants by Using Kunitzin-RE, an Amphibian-Derived Bioactivity Peptide, for Acquired Potent Broad-Spectrum Antimicrobial and Improved Therapeutic Potential of Commensalism Coinfection of Pathogens” (J Med Chem, 2019).

The source made the active and inactive calls. The rule behind the calls is not given here. Where a SMILES comes first, the peptide text is derived from it.

Series [1] deals with Candida albicans. Put plainly: Antifungal activity against Candida albicans cgmcc2.2086 assessed as ratio of MIC95 in presence of NaCl to in absence of NaCl. Type of series: functional.
Series [2] relates to Staphylococcus aureus. The series is described as follows: Antibacterial activity against Staphylococcus aureus ATCC 29213 assessed as ratio of MIC95 in presence of NaCl to in absence of NaCl. Type of series: functional.
For a further series, the system named is RAW264.7. Put plainly: Cytotoxicity against mouse RAW264.7 cells assessed as reduction in cell viability at 2 to 64 uM measured after 18 to 24 hrs by MTT assay relative to control. Type of series: cell-based. To be noted: raw264.7, 64 µM. In a few lines: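 MTT assay: RAW264.7 cells seeded at 1.0–2.0×10^4 per well and exposed to peptide (2–64 µM) for 18–24 h at 37 °C in 5% CO2. MTT (0.5 mg/mL) added for 4 h, formazan dissolved in DMSO, read at 570 nm. At least three independent experiments with triplicate wells.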
For orientation: Tetrazolium dyes change colour on reduction, which living cells bring about.

Series [3] in a line: Conformational stability in 50% trifluoro-ethyl alcohol assessed as alpha-helical structural propensity at 35 uM by CD spectra analysis. Type of series: physicochemical. In a few lines: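 CD spectra from 190 to 250 nm of peptide at 35 μM in 10 mM PBS, 30 mM SDS micelles or 50% TFE, recorded in a 1.0-mm quartz cell. Ellipticity was converted to mean residue ellipticity. Three independent scans, each averaged over more than 3 runs.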

The subject of series [4] is Escherichia coli. The series is described as follows: Induction of cytoplasmic membrane […] in Escherichia coli ATCC 25922 assessed as increase in ONPG release at 1 to 64 uM measured at 6 mins interval for 120 mins by spectroscopically. Type of series: organism-based. In a few lines:
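E. coli 25922 grown to mid-log in MHB with 2% lactose, then diluted to OD600 0.05 in 5 mM HEPES pH 7.4 with 20 mM glucose and 1.5 mM ONPG. Mixed with equal volume of peptide (1 to 64 μM) at 37 °C. OD420 read every 6 min for 0–120 min. Triplicate, three biological replicates.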

The subject of the next series is Lipid bilayer. Put plainly: Induction of membrane disruption in PG/CL/PE large unilamellar vesicles assessed as calcein-entrapped liposome leakage at 64 uM after 15 mins by spectrofluorophotometric assay relative to control. In a few lines: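 Calcein (70 mM)-loaded LUVs of PG/CL/PE (2:1:7 w/w/w, E. coli membrane mimic), made by freeze-thaw and 100-nm extrusion, free dye removed on Sephadex G-50. LUVs (100 μM) exposed to peptide (1–64 μM) for 15 min. Leakage read at ex 490/em 520 nm: liposomes alone are background, Triton X-100 is 100%. Independent triplicates.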

In another series the test system is Lipopolysaccharide (LPS). The series is described as follows: Displacement of BODIPY-TR-cadaverine from Escherichia coli O111:B4 LPS at 1 to 64 uM after 1 hr by spectrofluorophotometric method relative to control. In a few lines: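 LPS from E. coli O111:B4 (50 μg/mL) preincubated 4 h with BODIPY-TR-cadaverine (5 μg/mL) in 50 mM Tris, pH 7.4. Mixed with equal volume of peptide (1-64 µM) and incubated 1 h at 37 °C, then fluorescence read. %ΔF = (Fobs−F0)/(F100−F0)×100, with 10 μg mL-1 polymyxin B defining F100. Three technical replicates per experiment.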

A short description of series [5]: Hemolytic activity in human RBC at 128 uM measured after 1 hr relative to control. Type of series: ADME, cell-based, Erythrocyte. Conditions: human red blood cells (erythrocytes), read-out: Activity. In a few lines:
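Fresh human erythrocytes at ~1% (v/v) in PBS pH 7.4, mixed with equal volume of peptide (1-128 µM) for 1 h at 37 °C. After centrifugation, hemoglobin in the supernatant read at 576 nm. Untreated cells set 0% and 0.1% Triton X-100 set 100% hemolysis. At least three independent experiments, each in triplicate.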

Series [6] deals with Pseudomonas aeruginosa. The series is described as follows: Antibacterial activity against Pseudomonas aeruginosa ATCC 27853 assessed as ratio of MBC after and before 30 serial passages at sub-MBC. Type of series: functional. In a few lines:
(§1)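 P. aeruginosa ATCC 27853 passaged every 24 h by 100-fold dilution in MHB containing sub-MBC drug, for 30 passages. MBC was tested on the cells from each passage. Control cells were passaged in drug-free MHB. Run independently in triplicate with three biological replicates.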

Series [7] concerns Salmonella enterica subsp. enterica serovar Pullorum. Put plainly: Bactericidal activity against Salmonella pullorum ATCC 7913 incubated for 24 hrs followed by replating on agar plate and measured after overnight incubation. Type of series: functional. In outline: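 Mid-log bacteria diluted in MHB to (0.5–1) × 10^5 CFU/mL and mixed 1:1 with peptide serially diluted in 0.2% BSA. After 24 h at 37 °C, 50 μL of each mixture was plated on agar and incubated overnight. MBC taken as the lowest concentration killing >99.9% of cells. At least three independent experiments, each with three technical replicates.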

The test system is the same in series [8]. Put plainly: Antibacterial activity against Salmonella pullorum ATCC 7913 measured after 24 hrs. Type of series: functional. In outline: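 Broth microdilution adapted from NCCLS. Mid-log bacteria were diluted in MHB to a final (0.5–1) × 10^5 CFU mL−1. Peptides were serially diluted in 0.2% BSA and mixed with an equal volume of cells. After 24 h at 37 °C, MIC was read at A492 as the lowest concentration inhibiting 95% of growth. At least three independent experiments, each with three technical replicates.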

In series [9] the test system is Pseudomonas aeruginosa. The series is described as follows: Antibacterial activity against Pseudomonas aeruginosa ATCC 27853 at sub-MBC measured after 17 serial passages. Type of series: functional, organism-based. In a few lines:
as §1

In series [10] the test system is Staphylococcus aureus. The series is described as follows: Induction of morphological changes in Staphylococcus aureus ATCC 29213 assessed as membrane creping at MBD measured after 1 hr by atomic force microscopic analysis. Type of series: functional, organism-based.
Series [11] concerns Pseudomonas aeruginosa. Put plainly: Antibacterial activity against melittin-resistant Pseudomonas aeruginosa ATCC 27853 measured after 24 hrs. Type of series: functional, organism-based.
Series [12] concerns Pseudomonas aeruginosa. The series is described as follows: Antibacterial activity against Pseudomonas aeruginosa ATCC 27853 at sub-MBC measured after 30 serial passages. Type of series: functional, organism-based. In a few lines: as §1
Series [13] relates to Escherichia coli. Put plainly: Induction of morphological changes in Escherichia coli ATCC 25922 assessed as separation between outer membrane and cytoplasmic membrane at MBD measured after 1 hr by transmission electron microscopic analysis. Type of series: functional, organism-based.
The subject of series [14] is Candida albicans. The series is described as follows: Antifungal activity against Candida albicans cgmcc2.2086 infected in C57BL/6 mouse model of keratitis assessed as appearance of transparent irises at 1 to 5 mg/ml administered as topical eye drop every 5 mins for first 4 hrs and every 30 mins for next 7 hrs measured post-last dose. Type of series: functional, organism-based.

For series [15], the system named is Escherichia coli. The series is described as follows: Induction of morphological changes in Escherichia coli ATCC 25922 assessed as appearance of intracellular empty area at MBD measured after 1 hr by transmission electron microscopic analysis. Type of series: functional, organism-based.
In series [16] the test system is Escherichia coli. Put plainly: Induction of cytoplasmic membrane depolarization in Escherichia coli ATCC 25922 assessed as fluorescence intensity at 2 uM up to 3000 secs by DiSC3-5 dye-based fluorescence spectrophotometric method. In outline:
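Mid-log E. coli ATCC 25922 (OD600 0.05) loaded with 0.4 μM DiSC3-5 and 100 mM K+ in 5 mM HEPES pH 7.4 with 20 mM glucose until fluorescence stabilized. Peptide added in a 1-cm cuvette and fluorescence (ex 622, em 670 nm) recorded 0–3000 s. Triplicate, three biological replicates.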

For H-AARRILRWIFR-NH2, the Ratio with Candida albicans [1] is given as 4; in the series with Staphylococcus aureus [2] it was 16. The Activity in the series with RAW264.7 was above 89.76%. For the same compound, the Stability entry in series [3] is listed as “Stable”.
On to `CC[C@H](C)[C@H](NC(=O)[C@H](CCCCN)NC(=O)[C@H](C)NC(=O)[C@H](C)N)C(=O)N[C@H](C(=O)N[C@@H](CC(C)C)C(=O)N[C@@H](CC(N)=O)C(=O)N1CCC[C@H]1C(=O)N[C@@H](CCCCN)C(=O)N[C@@H](Cc1ccccc1)C(=O)N[C@@H](CCCNC(=N)N)C(=O)N[C@@H](CS)C(=O)N[C@@H](CCCCN)C(=O)N[C@@H](C)C(=O)N[C@@H](C)C(=O)N[C@@H](Cc1ccccc1)C(=O)N[C@@H](CS)C(N)=O)[C@@H](C)CC` (H-AAKIILNPKFRCKAAFC-NH2), for which the outcome in the series on Escherichia coli [4] was Active. Besides, the Activity was below 5% with Lipid bilayer and 72% with Lipopolysaccharide (LPS). In addition, in [5], the hemolysis at 1 h, 128 µM came to 20%.
Consider GENTAMICIN, for which, in the series with Pseudomonas aeruginosa [6], the Ratio was 32. The compound also returned an MBC>99.9 in [7] of 2 µM. Also, the MIC95 in [8] worked out at 1 µM. Also, the result in the series on Pseudomonas aeruginosa [9] was inactive.
As to H-AARIILRWRFR-NH2, the result in the series on Staphylococcus aureus [10], with Pseudomonas aeruginosa [11], with Pseudomonas aeruginosa [12], in the series with Escherichia coli [13], in the series with Candida albicans [14] and in the series with Escherichia coli [15] was Active. Further, the Activity in the series with Lipid bilayer was 65%. Besides, the Ratio in the series with Candida albicans [1] and in the series with Staphylococcus aureus [2] was 4 each time.
As to `CC[C@H](C)[C@H](NC(=O)CN)C(=O)NCC(=O)N[C@@H](C)C(=O)N[C@H](C(=O)N[C@@H](CC(C)C)C(=O)N[C@@H](CCCCN)C(=O)N[C@H](C(=O)N[C@@H](CC(C)C)C(=O)N[C@H](C(=O)N[C@H](C(=O)NCC(=O)N[C@@H](CC(C)C)C(=O)N1CCC[C@H]1C(=O)N[C@@H](C)C(=O)N[C@@H](CC(C)C)C(=O)N[C@H](C(=O)N[C@@H](CO)C(=O)N[C@@H](Cc1c[nH]c2ccccc12)C(=O)N[C@H](C(=O)N[C@@H](CCCCN)C(=O)N[C@@H](CCCNC(=N)N)C(=O)N[C@@H](CCCCN)C(=O)N[C@@H](CCCNC(=N)N)C(=O)N[C@@H](CCC(N)=O)C(=O)N[C@@H](CCC(N)=O)C(N)=O)[C@@H](C)CC)[C@@H](C)CC)[C@@H](C)O)[C@@H](C)O)C(C)C)C(C)C` [MELITTIN], the outcome in the series on Escherichia coli [4] was Active. Moreover, the Ratio in the series on Pseudomonas aeruginosa [6] was 128. In the series with Pseudomonas aeruginosa [9], the outcome was inactive. The Flu intensity in the series with Escherichia coli [16] is recorded as 4000 a.u. This compound also yielded an Activity in the series on Lipopolysaccharide (LPS) of 96%. Besides, the hemolysis at 1 h, 128 µM in [5] fell in the range of 84 to 94%.
POLYMYXIN B gave an MBC>99.9 in series [7] of 1 µM. The MIC95 in series [8] is 1 µM.
